Each block holds one molecule with its values, some of them ahead of it. Active and inactive are the calls of the source. The calls are words filed in the database; no cut-off is given here.
Tests used:
[1] = biological target: T1, Proto-oncogene tyrosine-protein kinase Src (Homo sapiens, UniProt P12931); test: Inhibition of src kinase
Method in brief: (§1)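 Commercial recombinant kinases with kinase-optimised fluorescent peptide substrate at 1.5 μM and ATP at each kinase's measured Km; enzyme below 50 nM final. 11-point titration in DMSO, […] to 5 nM final. Room temperature, 1-2 h, to 20-30% substrate phosphorylation. EDTA stop, then substrate/product electrophoretic separation. IC50 from a Hill-equation fit of percent inhibition.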

[2] = biological target: Tyrosine-protein kinase Lck (Homo sapiens) (UniProt P06239); test: Inhibition of AMP-PNP binding to ATP binding site of LCK by saturation transfer difference spectra
Method in brief: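 Lck kinase domain in 25 mM HEPES (pH 7.5), 200 mM NaCl, 10 mM MgCl2, 1 mM DTT, 5% DMSO/95% D2O; 25 °C, 600 MHz. Ligand is in large excess over protein. Protein saturated at 0.78 ppm for 3 s with 60 G4 Gaussian cascade pulses of 50 ms, 1 ms apart. STD % is peak intensity in STD spectrum over 1D 1H reference.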

[3] = biological target: T1, Proto-oncogene tyrosine-protein kinase Src; test: Inhibition of AMP-PNP binding to ATP binding site of human SRC by saturation transfer difference spectra
[4] = biological target: T1, Proto-oncogene tyrosine-protein kinase Src; test: Inhibition of staurosporine binding to ATP binding site of human SRC by saturation transfer difference spectra
Method in brief: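 Human Src kinase domain (T250-L536, Sf21 insect-cell expressed, His6-tagged, Ni-NTA then gel filtration). NMR buffer 20 mM HEPES (pH 7.5), 200 mM NaCl, 5 mM MgCl2, 2 mM DTT, 2% DMSO/98% D2O; 25 °C, 600 MHz. Saturation at 0.78 ppm for 3 s (60 × 50 ms G4 pulses). STD % is STD over 1D reference intensity.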

[5] = biological target: Tyrosine-protein kinase Lck (Homo sapiens) (UniProt P06239); test: Binding affinity to LCK assessed as reduction of compound relaxation intensity ratio at 100 uM by NMR method
Method in brief: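 Lck kinase domain in 25 mM HEPES (pH 7.5), 200 mM NaCl, 10 mM MgCl2, 1 mM DTT, 5% DMSO/95% D2O; 25 °C, 600 MHz cryoprobe. T1ρ spectra at 10 and 200 ms spin-lock, 128 scans each. Ratio is the 200 ms over 10 ms resonance intensity, compared between spin-labelled probe and its reduced form.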

[6] = biological target: T1, Proto-oncogene tyrosine-protein kinase Src; test: Inhibition of src kinase by functional activity assay of the Src kinase domain
[7] = biological target: Tyrosine-protein kinase ABL1 (Homo sapiens, UniProt P00519); test: Inhibition of Abl 1; method in brief: as §1
Aurora kinase B = Aurora kinase B (Homo sapiens, UniProt Q96GD4); test: Inhibition of Aurora B; method in brief: as §1
[8] = biological target: Cyclin-dependent kinase 1/cyclin B (Homo sapiens, UniProt P06493); test: Inhibition of CDK1/Cyclin B; assay type: protein-complex assay
[9] = biological target: Cyclin-dependent kinase 2/cyclin A (Homo sapiens, UniProt P24941); test: Inhibition of CDK2/Cyclin A; assay type: protein-complex assay
[10] = biological target: Tyrosine-protein kinase Fyn (Homo sapiens, UniProt P06241); test: Inhibition of Fyn; method in brief: as §1
[11] = biological target: Tyrosine-protein kinase HCK (Homo sapiens, UniProt P08631); test: Inhibition of Hck; method in brief: as §1
[12] = biological target: Tyrosine-protein kinase Lyn (Homo sapiens, UniProt P07948); test: Inhibition of Lyn A; method in brief: as §1
[13] = biological target: Vascular endothelial growth factor receptor 2 (Homo sapiens, UniProt P35968); test: Inhibition of KDR; method in brief: as §1
[14] = biological target: Mitogen-activated protein kinase 1 (Homo sapiens, UniProt P28482); test: Inhibition of ERK2
[15] = biological target: Mitogen-activated protein kinase 14 (Homo sapiens, UniProt Q16539); test: Inhibition of p38alpha
[16] = biological target: MAP kinase-activated protein kinase 2 (Homo sapiens, UniProt P49137); test: Inhibition of MK2
[17] = Inhibition of PKA
[18] = biological target: Protein kinase C beta type (Homo sapiens, UniProt P05771); test: Inhibition of PKCbeta1
[19] = biological target: Protein kinase C alpha type (Homo sapiens, UniProt P17252); test: Inhibition of PKCalpha; method in brief: as §1
[20] = biological target: Casein kinase I isoform gamma-1 (Homo sapiens, UniProt Q9HCP0); test: Inhibition of CK1gamma1
[21] = biological target: T2, Mitogen-activated protein kinase kinase kinase kinase 2 (Homo sapiens, UniProt Q12851); test: Inhibition of GCK; method in brief: as §1
T2 sequence (Q12851 whole entry): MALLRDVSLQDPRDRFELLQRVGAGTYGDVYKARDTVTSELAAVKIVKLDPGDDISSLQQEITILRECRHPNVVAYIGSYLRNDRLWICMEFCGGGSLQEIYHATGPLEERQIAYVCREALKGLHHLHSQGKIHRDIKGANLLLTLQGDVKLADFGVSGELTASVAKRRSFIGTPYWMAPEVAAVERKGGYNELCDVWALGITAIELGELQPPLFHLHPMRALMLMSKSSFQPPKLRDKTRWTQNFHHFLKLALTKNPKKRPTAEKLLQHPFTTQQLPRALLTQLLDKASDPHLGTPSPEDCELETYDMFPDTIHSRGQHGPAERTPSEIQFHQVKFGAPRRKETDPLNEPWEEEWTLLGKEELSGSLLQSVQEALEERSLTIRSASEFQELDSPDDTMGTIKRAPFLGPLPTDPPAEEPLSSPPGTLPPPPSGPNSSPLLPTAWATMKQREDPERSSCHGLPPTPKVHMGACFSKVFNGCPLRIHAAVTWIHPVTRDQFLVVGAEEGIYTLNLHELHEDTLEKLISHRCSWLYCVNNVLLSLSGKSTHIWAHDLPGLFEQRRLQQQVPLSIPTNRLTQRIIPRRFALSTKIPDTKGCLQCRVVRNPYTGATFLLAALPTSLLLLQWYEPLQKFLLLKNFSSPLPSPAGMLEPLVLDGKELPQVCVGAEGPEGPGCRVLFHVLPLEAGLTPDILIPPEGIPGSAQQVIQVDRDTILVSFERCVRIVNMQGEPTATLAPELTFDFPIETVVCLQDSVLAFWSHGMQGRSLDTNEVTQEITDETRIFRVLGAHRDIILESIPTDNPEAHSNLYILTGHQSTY

[22] = biological target: Platelet-derived growth factor receptor alpha (Homo sapiens, UniProt P16234); test: Inhibition of PDGFRalpha; method in brief: as §1
[23] = biological target: Ribosomal protein S6 kinase alpha-1 (Homo sapiens, UniProt Q15418); test: Inhibition of RSK1
Chain of Ribosomal protein S6 kinase alpha-1 (Q15418 whole entry): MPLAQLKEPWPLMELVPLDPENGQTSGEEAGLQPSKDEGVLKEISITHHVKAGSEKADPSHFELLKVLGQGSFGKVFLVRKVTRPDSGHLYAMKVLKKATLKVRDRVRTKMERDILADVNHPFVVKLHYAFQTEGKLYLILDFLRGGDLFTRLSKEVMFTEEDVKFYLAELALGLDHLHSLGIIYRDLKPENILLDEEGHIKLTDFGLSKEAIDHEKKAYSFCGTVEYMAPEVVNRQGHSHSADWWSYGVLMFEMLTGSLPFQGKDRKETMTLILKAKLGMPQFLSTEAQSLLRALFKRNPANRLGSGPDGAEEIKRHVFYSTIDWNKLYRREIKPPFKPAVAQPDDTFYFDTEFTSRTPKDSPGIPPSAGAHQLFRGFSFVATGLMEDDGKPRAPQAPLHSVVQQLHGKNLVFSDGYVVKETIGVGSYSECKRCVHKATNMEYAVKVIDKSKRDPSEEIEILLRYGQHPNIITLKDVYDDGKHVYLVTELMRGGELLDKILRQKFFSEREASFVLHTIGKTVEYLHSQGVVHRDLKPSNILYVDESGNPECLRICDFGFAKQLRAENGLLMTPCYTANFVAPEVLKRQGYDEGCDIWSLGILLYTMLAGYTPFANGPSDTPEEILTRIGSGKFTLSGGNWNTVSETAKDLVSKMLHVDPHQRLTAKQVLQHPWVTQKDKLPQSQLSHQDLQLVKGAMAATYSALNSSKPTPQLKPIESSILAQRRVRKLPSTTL

Chain of Tyrosine-protein kinase Lck (Homo sapiens) (P06239 2-509 limits assumed): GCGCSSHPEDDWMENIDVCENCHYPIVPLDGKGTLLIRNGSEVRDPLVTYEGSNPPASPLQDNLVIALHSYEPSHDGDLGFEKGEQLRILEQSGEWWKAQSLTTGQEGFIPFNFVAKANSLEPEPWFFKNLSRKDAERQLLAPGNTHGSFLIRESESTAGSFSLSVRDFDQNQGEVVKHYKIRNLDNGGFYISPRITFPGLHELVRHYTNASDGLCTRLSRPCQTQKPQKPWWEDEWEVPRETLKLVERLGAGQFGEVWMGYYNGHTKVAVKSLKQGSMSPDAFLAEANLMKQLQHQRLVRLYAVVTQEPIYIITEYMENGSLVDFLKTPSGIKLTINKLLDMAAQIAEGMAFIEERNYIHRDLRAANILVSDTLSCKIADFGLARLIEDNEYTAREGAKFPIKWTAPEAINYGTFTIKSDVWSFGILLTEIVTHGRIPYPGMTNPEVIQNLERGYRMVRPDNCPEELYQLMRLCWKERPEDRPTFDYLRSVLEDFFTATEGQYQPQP
T1 sequence (P12931 2-536 limits assumed): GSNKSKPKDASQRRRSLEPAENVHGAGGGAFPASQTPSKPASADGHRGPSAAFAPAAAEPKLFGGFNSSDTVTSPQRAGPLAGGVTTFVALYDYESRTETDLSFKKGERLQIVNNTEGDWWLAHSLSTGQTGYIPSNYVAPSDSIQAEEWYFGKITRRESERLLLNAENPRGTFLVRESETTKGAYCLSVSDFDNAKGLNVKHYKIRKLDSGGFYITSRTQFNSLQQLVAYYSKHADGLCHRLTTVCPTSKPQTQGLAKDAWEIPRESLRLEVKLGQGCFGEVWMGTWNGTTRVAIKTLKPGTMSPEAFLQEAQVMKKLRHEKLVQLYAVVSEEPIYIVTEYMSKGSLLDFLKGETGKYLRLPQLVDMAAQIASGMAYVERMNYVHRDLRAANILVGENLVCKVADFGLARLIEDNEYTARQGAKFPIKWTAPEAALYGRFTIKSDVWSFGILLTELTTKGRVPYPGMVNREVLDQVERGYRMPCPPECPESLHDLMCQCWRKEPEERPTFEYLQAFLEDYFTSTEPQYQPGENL
Chain of Mitogen-activated protein kinase 1 (P28482 whole entry): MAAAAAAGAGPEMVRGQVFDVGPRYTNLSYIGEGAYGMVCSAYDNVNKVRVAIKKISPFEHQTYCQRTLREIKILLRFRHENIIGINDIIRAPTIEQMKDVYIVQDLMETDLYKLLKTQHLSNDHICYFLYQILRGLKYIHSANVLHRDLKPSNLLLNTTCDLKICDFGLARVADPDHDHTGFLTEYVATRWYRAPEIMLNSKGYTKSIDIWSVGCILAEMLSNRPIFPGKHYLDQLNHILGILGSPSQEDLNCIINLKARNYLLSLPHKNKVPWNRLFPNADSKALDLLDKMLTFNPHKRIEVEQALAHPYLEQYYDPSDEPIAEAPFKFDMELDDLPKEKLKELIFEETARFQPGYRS
Chain of Casein kinase I isoform gamma-1 (Q9HCP0 whole entry, canonical isoform): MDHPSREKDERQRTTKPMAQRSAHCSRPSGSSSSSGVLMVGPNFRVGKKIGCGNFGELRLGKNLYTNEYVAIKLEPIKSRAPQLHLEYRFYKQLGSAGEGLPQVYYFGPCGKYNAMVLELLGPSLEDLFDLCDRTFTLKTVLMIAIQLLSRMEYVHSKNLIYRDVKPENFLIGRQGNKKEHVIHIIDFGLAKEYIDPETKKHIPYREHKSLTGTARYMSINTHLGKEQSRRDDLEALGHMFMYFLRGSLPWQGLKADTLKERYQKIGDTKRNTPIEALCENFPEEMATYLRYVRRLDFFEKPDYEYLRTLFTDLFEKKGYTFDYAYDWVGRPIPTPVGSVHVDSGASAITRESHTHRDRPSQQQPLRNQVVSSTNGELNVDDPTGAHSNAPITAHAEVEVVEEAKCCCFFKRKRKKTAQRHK
Chain of Tyrosine-protein kinase HCK (P08631 whole entry): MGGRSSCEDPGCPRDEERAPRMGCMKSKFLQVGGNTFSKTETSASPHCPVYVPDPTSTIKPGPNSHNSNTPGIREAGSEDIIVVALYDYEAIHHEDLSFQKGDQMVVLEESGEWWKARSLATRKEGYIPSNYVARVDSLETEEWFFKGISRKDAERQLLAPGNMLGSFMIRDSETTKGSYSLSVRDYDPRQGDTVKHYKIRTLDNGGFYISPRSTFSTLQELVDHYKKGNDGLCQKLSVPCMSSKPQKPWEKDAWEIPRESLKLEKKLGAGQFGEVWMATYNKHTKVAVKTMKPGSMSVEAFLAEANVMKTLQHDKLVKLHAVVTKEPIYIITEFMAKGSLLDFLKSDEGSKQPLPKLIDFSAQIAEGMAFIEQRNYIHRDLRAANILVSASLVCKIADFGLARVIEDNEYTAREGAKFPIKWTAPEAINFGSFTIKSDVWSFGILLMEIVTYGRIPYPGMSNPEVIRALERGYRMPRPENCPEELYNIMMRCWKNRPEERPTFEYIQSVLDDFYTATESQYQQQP
Chain of Tyrosine-protein kinase Lyn (P07948 whole entry): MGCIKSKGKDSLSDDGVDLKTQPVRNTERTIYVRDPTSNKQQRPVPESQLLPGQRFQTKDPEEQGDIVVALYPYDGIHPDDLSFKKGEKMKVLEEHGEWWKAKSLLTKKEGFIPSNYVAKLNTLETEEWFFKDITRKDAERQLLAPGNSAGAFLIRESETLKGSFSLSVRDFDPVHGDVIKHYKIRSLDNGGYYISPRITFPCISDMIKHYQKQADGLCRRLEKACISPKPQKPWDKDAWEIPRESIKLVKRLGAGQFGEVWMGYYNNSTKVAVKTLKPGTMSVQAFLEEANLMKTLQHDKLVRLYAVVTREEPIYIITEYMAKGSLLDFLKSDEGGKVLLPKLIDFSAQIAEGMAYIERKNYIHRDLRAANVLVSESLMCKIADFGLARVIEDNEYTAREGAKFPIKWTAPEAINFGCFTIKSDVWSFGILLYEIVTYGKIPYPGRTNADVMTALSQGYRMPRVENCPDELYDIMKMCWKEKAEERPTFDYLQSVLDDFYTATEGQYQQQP
Chain of Vascular endothelial growth factor receptor 2 (P35968 whole entry): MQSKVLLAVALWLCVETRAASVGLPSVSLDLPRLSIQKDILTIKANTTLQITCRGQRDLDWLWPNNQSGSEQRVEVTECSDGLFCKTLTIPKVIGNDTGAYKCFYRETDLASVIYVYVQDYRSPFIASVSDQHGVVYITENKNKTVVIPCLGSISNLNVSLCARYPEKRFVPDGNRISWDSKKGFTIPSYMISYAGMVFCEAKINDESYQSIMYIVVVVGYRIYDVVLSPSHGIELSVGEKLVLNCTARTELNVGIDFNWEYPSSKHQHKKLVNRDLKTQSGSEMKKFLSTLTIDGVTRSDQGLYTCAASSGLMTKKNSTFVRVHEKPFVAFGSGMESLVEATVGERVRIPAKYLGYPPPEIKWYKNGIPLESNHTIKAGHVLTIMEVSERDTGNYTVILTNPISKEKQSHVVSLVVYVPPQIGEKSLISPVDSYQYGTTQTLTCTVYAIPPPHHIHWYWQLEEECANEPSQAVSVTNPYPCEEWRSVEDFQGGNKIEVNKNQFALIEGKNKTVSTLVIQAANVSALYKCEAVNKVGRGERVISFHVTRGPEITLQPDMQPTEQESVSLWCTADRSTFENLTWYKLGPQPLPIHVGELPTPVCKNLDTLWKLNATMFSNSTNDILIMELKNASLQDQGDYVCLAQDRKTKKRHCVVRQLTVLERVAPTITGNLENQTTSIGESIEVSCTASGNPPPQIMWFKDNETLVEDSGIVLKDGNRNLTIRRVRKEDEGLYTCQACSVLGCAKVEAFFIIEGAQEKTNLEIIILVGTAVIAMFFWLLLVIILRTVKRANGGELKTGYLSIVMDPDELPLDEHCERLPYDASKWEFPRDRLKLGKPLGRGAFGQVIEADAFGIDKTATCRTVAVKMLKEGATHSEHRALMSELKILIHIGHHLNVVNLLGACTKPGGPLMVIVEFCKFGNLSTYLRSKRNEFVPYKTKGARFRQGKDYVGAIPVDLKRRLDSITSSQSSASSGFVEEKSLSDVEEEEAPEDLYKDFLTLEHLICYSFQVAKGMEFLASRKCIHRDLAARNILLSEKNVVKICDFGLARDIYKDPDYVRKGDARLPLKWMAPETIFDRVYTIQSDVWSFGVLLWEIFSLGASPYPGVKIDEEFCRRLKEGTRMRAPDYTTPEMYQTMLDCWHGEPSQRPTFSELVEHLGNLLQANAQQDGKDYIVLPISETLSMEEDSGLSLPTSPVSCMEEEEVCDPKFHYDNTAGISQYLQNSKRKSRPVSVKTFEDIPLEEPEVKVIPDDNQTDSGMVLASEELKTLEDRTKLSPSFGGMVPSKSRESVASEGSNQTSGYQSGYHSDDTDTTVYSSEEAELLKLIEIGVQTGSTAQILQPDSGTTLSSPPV

IC50 [1]: > 20000 nM | Activity [2]: Active | Activity [3]: inactive | Activity [4]: inactive | Activity [5]: Active | IC50 [6]: 40000 nM
SMILES: O=C(Cc1ccc(-c2ccc(OCCN3CCOCC3)cc2)cn1)NCc1ccccc1 [TIRBANIBULIN]

Activity [2]: Active | Activity [4]: inactive | Activity [5]: Active
SMILES: O=C(O)c1ccccc1Nc1ccccc1

SMILES: CC1(C)CC(NC(=O)c2cccc(-c3cc4nccc(Nc5cccc(O)c5)n4n3)c2)CC(C)(C)N1[O]
IC50 [7]: 5 nM | IC50 (Aurora kinase B): 2900 nM | IC50 [8]: > 50000 nM | IC50 [9]: > 50000 nM | IC50 [10]: 5 nM | IC50 [11]: 16 nM | IC50 [12]: 7 nM | IC50 [1]: 5 nM | IC50 [13]: 3.3 nM | IC50 [14]: > 50000 nM | IC50 [15]: > 50000 nM | IC50 [16]: > 50000 nM | IC50 [17]: > 50000 nM | IC50 [18]: > 60000 nM | IC50 [19]: 1300 nM | IC50 [20]: > 50000 nM | IC50 [21]: 24 nM | IC50 [22]: 38 nM | IC50 [23]: > 50000 nM | Activity [2]: Active | Activity [3]: Active

— ChEMBL document CHEMBL1156806, “Novel synthesis and structural characterization of a high-affinity paramagnetic kinase probe for the identification of non-ATP site binders by nuclear magnetic resonance” (J Med Chem, 2010)
